The source of these data is ChEMBL document CHEMBL2163251, “Synthesis and pharmacological evaluation of indolinone derivatives as novel ghrelin receptor antagonists” (Bioorg Med Chem, 2012).

The source made the active and inactive calls. The calls are words filed in the database; no cut-off is given here.

Data set [1] addresses T1, Growth hormone secretagogue receptor type 1 (Homo sapiens, UniProt Q92847). As to the kind of experiment: Antagonist activity at human GHSR1 expressed in CHO-CREluc cells after 4 hrs by Luciferase reporter assay. The format is functional, cell-based. In short, it runs like this:
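hGHSR1a stably cloned into CHO line carrying CRE-luciferase reporter (six CRE upstream of firefly luciferase). Cells plated in MEM with 10% dialysed FBS. Stimulation medium held 0.1 µM forskolin and 3 nM human ghrelin. Luciferase read by photon counting.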
Background: A reporter such as luciferase makes a cellular process visible.

For data set [2], the target named is T1, Growth hormone secretagogue receptor type 1. In words: Displacement of [125I]-ghrelin from human GHSR1 expressed in CHO-CREluc cells after 1 hr by scintillation counting. The class given is cell-based. Summed up:
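Crude membranes from CHO-CREluc-hGHSR1a cells were homogenized in TM buffer (10 mM Tris-HCl pH 7.4, 10 mM MgCl2) and spun at 40,000g. Incubated 1 h in TM buffer with 0.25% BSA and 10% dialysed FBS, 0.25 nM [125I] human ghrelin and increasing compound concentrations. Harvested on PEI-pretreated GF/B filters and washed with cold buffer. Bound radioactivity counted by scintillation.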
For orientation: In a radioligand displacement assay an active substance lowers the binding of a labelled ligand.

A further data set relates to P-glycoprotein. In words: P-glycoprotein-mediated efflux ratio of the compound. The class given is ADME. The following applies: not told.
Another data set relates to Mus musculus. In words: Effect of glucose tolerance in fasted C57/BL6N mouse assessed as inhibition of glucose excursion at 30 mg/kg, po measured after 20 to 120 mins by IPGTT.

T1 sequence (Q92847 whole entry): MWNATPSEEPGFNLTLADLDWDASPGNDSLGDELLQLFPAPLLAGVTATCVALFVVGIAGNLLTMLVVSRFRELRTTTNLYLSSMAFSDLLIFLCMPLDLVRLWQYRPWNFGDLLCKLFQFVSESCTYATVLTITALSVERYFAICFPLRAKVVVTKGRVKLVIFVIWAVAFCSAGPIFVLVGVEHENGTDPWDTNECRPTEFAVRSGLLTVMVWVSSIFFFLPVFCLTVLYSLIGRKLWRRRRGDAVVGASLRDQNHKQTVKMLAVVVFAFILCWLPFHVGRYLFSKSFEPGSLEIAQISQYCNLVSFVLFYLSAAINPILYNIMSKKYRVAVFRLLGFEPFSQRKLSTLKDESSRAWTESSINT

As to `CN1CCCN(CC(=O)NC2(c3ccc(Cl)c(Cl)c3)C(=O)Nc3cc(Cl)cc(Cl)c32)CC1` (single isomer, unassigned; (+)), the IC50 (as a rule, the concentration needed to halve the response being measured) in data set [1] is 64 nM.
In data set [1], `C=CCN1CCN(CC(=O)NC2(c3ccc(Cl)c(Cl)c3)C(=O)Nc3cc(Cl)cc(Cl)c32)CC1` (single isomer, unassigned; (+)) returned an IC50 of 38 nM. The Ki (in general, the dissociation constant of the complex between target and ligand, obtained from inhibition or displacement) in data set [2] amounted to 121 nM.
Turning to `CCN1CCC(CC(=O)NC2(c3ccc(Cl)c(Cl)c3)C(=O)Nc3cc(Cl)cc(Cl)c32)CC1` (single isomer, unassigned; (+)), the efflux ratio (commonly the permeability from basolateral to apical divided by that in the opposite direction, in the common usage) in the data set on P-glycoprotein is 58. The same compound yielded an IC50 in data set [1] of 1 nM. The compound further registered a Ki in data set [2] of 3 nM.
`Cc1cc2c(cc1Cl)NC(=O)C2(NC(=O)CN1CCN(C)CC1)c1cccc(Cl)c1` (racemic): the half-maximal inhibitory concentration (IC50) in data set [1] came to 1180 nM.
As for `COc1ccc(C2(NC(=O)CN3CCN(C)CC3)C(=O)Nc3cc(Cl)c(Cl)cc32)cc1` (single isomer, unassigned; (+)), the concentration for half-maximal inhibition (IC50) in data set [1] turned out to be 700 nM.
Regarding `CN1CCN(CC(=O)NC2(c3ccc(Cl)cc3)C(=O)Nc3cc(Cl)c(Cl)cc32)CC1` (single isomer, unassigned; (-)), the 50% inhibitory concentration (IC50) in data set [1] is > 10000 nM.
Turning to `Cc1cc2c(cc1Cl)NC(=O)C2(NC(=O)CN1CCN(C)CC1)c1ccc(Cl)cc1Cl` (racemic), the 50% inhibitory concentration (IC50) in data set [1] was > 10000 nM.
For `Cc1cc2c(cc1Cl)NC(=O)C2(NC(=O)CN1CCNCC1)c1ccc(Cl)cc1` (racemic), the IC50 in data set [1] is > 10000 nM.
Same read-out and setting: to `Cc1cc2c(cc1Cl)NC(=O)C2(NC(=O)CN1CCN(c2ccncc2)CC1)c1ccc(Cl)cc1` (racemic) belongs > 10000 nM; to `CCN1CCCC(CC(=O)NC2(c3ccc(Cl)c(Cl)c3)C(=O)Nc3cc(Cl)cc(Cl)c32)C1` (single isomer, unassigned; (+)), 47 nM; to `CN1CCN(CC(=O)NC2(c3ccc(Cl)cc3)C(=O)Nc3c(Cl)cc(Cl)cc32)CC1` (single isomer, unassigned; (+)), 1390 nM.
`CCN1CCN(CC(=O)NC2(c3ccc(Cl)cc3)C(=O)Nc3cc(Cl)c(C)cc32)CC1` (racemic): in data set [1], half-maximal inhibition (IC50) was put at 129 nM. In data set [2], this compound displayed an inhibition constant Ki of 286 nM.
In turn, `CN1CCN(CC(=O)NC2(c3ccc(Cl)cc3)C(=O)Nc3cc(Cl)c(Cl)c(Cl)c32)CC1` (racemic) returned an IC50 in data set [1] of 273 nM.
The same measure, in the same setting: with `Cc1cc2c(cc1Cl)NC(=O)C2(NC(=O)CN1CCN(C)CC1)c1ccccc1Cl` (racemic) the figure was > 10000 nM.
Turning to `CN1CCN(CC(=O)NC2(c3ccc(Cl)cc3)C(=O)Nc3cc(Cl)ccc32)CC1` (single isomer, unassigned; (+)), the IC50 in data set [1] came to 140 nM.
As to `Cc1cc2c(cc1Cl)NC(=O)C2(NC(=O)CN1CCN(Cc2ccccc2)CC1)c1ccc(Cl)cc1` (racemic), the IC50 in data set [1] is > 10000 nM.
Turning to `Cc1cc2c(cc1Cl)NC(=O)C2(NC(=O)CN1CCN(C)CC1)c1ccc(Cl)c(Cl)c1` (racemic), in data set [1], the midpoint of inhibition, the IC50, lay at 220 nM. For the same compound, the inhibition constant (Ki) in data set [2] is > 1000 nM.
For the compound `CN1CCN(CC(=O)N[C@]2(c3ccc(Cl)cc3)C(=O)Nc3cc(Cl)c(Cl)cc32)CC1`, the 50% inhibitory concentration (IC50) in data set [1] came to 47 nM. This compound also gave an inhibition constant Ki in data set [2] of 249 nM.
For the compound `CN(C)C1CCN(CC(=O)NC2(c3ccc(Cl)c(Cl)c3)C(=O)Nc3cc(Cl)cc(Cl)c32)CC1` (single isomer, unassigned; (+)), the concentration for half-maximal inhibition (IC50) in data set [1] was 239 nM.
For the compound `Cc1cc2c(cc1Cl)NC(=O)C2(NC(=O)CN1CCN(C)CC1)c1ccc(Cl)cc1` (racemic), the midpoint of inhibition in data set [1], the IC50, lay at 213 nM. In addition, the affinity in data set [2], expressed as Ki, was 392 nM.
The compound `CN1CCN(CC(=O)NC2(c3ccc(Cl)c(Cl)c3)C(=O)Nc3cc(Cl)cc(Cl)c32)CC1` (single isomer, unassigned; (+)) showed a half-inhibitory concentration (IC50) in data set [1] of 24 nM.
`CN1CCN(CC(=O)NC2(c3ccc(Cl)c(Cl)c3)C(=O)Nc3cc(Cl)ccc32)CC1` (single isomer, unassigned; (+)): the 50% inhibitory concentration (IC50) in data set [1] is 111 nM.
Same read-out and setting: to `CN(C)[C@@H]1CCN(CC(=O)NC2(c3ccc(Cl)c(Cl)c3)C(=O)Nc3cc(Cl)cc(Cl)c32)C1` (stereo partly drawn) belongs 25 nM.
Take `CCN1CCN(CC(=O)NC2(c3ccc(Cl)cc3)C(=O)Nc3cc(Cl)c(Cl)cc32)CC1` (racemic): in data set [1], the IC50 worked out at 110 nM. In data set [2], affinity was put at a Ki of 202 nM.
On the same counts, the results for `CN1CCN(CC(=O)NC2(c3ccc(Cl)cc3)C(=O)Nc3cc(Cl)cc(Cl)c32)CC1` (single isomer, unassigned; (+)) are 72 nM and 44 nM.
As for `Cc1ccc2c(c1Cl)C(NC(=O)CN1CCN(C)CC1)(c1ccc(Cl)cc1)C(=O)N2` (racemic), the IC50 in data set [1] was determined as 1160 nM.
With `CCC1=C(C)CN(C(=O)NCCc2ccc(S(=O)(=O)NC(=O)N[C@H]3CC[C@H](C)CC3)cc2)C1=O`, the inhibition entry with Mus musculus is “Active”.
Compound `CC1CCN(CC(=O)NC2(c3ccc(Cl)cc3)C(=O)Nc3cc(Cl)c(Cl)cc32)CC1` (racemic) gave a half-inhibitory concentration (IC50) in data set [1] of 2540 nM.
`Cc1cc2c(cc1Cl)C(NC(=O)CN1CCN(C)CC1)(c1ccc(Cl)cc1)C(=O)N2` (single isomer, unassigned; (+)) had an IC50 in data set [1] of 251 nM.
As for `CN(C)[C@H]1CCN(CC(=O)NC2(c3ccc(Cl)c(Cl)c3)C(=O)Nc3cc(Cl)cc(Cl)c32)C1` (stereo partly drawn), in data set [1], the IC50 worked out at 110 nM.
The same measure, in the same setting: with `CCN1CCN(CC(=O)NC2(c3ccc(Cl)c(Cl)c3)C(=O)Nc3cc(Cl)cc(Cl)c32)CC1=O` (single isomer, unassigned; (+)) the figure was 2780 nM.
Compound `COc1ccc(C2(NC(=O)CN3CCN(C)CC3)C(=O)Nc3cc(Cl)c(C)cc32)cc1` (single isomer, unassigned; (+)) registered an IC50 in data set [1] of 525 nM.
Same read-out and setting: with `CN(C)CCN(C)CC(=O)NC1(c2ccc(Cl)cc2)C(=O)Nc2cc(Cl)c(Cl)cc21` (racemic) the figure was > 10000 nM.
Compound `CN1CCN(CC(=O)NC2(c3ccc(C(C)(C)C)cc3)C(=O)Nc3cc(Cl)c(Cl)cc32)CC1` (single isomer, unassigned; (+)) registered a concentration for half-maximal inhibition (IC50) in data set [1] of 1470 nM.
